Data from ChEMBL document CHEMBL3297654, “Synthesis, antimicrobial and cytotoxic activities, and structure-activity relationships of gypsogenin derivatives against human cancer cells” (Eur J Med Chem, 2014).
Active and inactive are the calls of the source. The rule behind the calls is not given here.

Assays:
Caco-2 [1] = assay: Induction of apoptosis in human Caco2 cells at 20 uM after 48 hrs by Hoechst 33258/propidium iodide staining based phase contrast microscopic analysis; assay type: functional
Outline: (§1)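 Cells in 48-well plates treated with 0.5, 10, 20 or 40 µM for 24 and 48 h. Values are read at 48 h, 20 µM for test agents and 0.5 µM for controls. Staining is Hoechst 33258/propidium iodide double staining with fluorescence microscopy. Blue nuclei are viable or early-to-mid apoptotic, and pink nuclei are late apoptotic or necrotic. Apoptosis and necrosis are scored from chromatin condensation as % of cells. Cells are grown at 37 °C in 5% CO2 in RPMI, DMEM or McCoy's 5A with 10–15% heat-inactivated FCS.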

Bacillus cereus [2] = assay: Antimicrobial activity against Bacillus cereus ATCC 11778 for 24 hrs by microdillution method; assay type: functional
Outline: (§2)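 Broth microdilution. Compound is dissolved in DMSO (2 mg/mL) and diluted in Mueller Hinton broth as two-fold serial dilutions from 256 to 0.125 µg/mL. Bacteria are pre-grown in nutrient broth at 30 °C, and the final inoculum is about 10^6 cfu/mL. Tests are incubated 37 °C for 24 h. MIC is the lowest concentration giving complete inhibition. Streptomycin is the positive control.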

Caco-2 [3] = assay: Induction of necrosis in human Caco2 cells at 20 uM after 48 hrs by Hoechst 33258/propidium iodide staining based phase contrast microscopic analysis; assay type: functional; outline: as §1
[4] = test system: Staphylococcus epidermidis; assay: Antimicrobial activity against Staphylococcus epidermidis ATCC 12228 assessed as zone of inhibition at 30 uL for 24 hrs at 37 degC by disk diffusion test; assay type: functional, organism-based
Outline: (§3)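 Compound (30 µL of a fresh 1000 µg/mL DMSO stock) goes into a 6 mm well cut in Mueller Hinton agar inoculated with 0.1 mL broth culture adjusted to 0.5 McFarland (about 1×10^8 cells/mL). Plates are incubated 24 h at 37 °C, then zone of inhibition diameter is measured in mm.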

HT-29 [5] = assay: Antiproliferative activity against human HT-29 cells after 24 and 72 hrs by MTT assay; assay type: functional, cell-based
Outline: (§4)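 ATCC human cell lines are kept in RPMI, DMEM or McCoy's 5A with 10–15% heat-inactivated FCS at 37 °C and 5% CO2. They are seeded at 1×10^4–1×10^5 cells/mL in 48-well plates and exposed to 0.5, 10, 20 or 40 µM. Viability is read by MTT (590 nm) at 24 and 72 h. Growth is expressed relative to untreated cells and IC50 is fitted, in triplicate.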

Candida albicans = assay: Antimicrobial activity against Candida albicans ATCC 10231 assessed as zone of inhibition at 30 uL for 24 hrs at 30 degC by disk diffusion test; assay type: functional, organism-based
Outline: (§5)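 Agar well diffusion on Mueller Hinton agar seeded with 0.1 mL broth culture (18–24 h), adjusted to 0.5 McFarland (about 1×10^8 bacteria or 1×10^6 yeast cells/mL). A 6 mm well is filled with 30 µL of compound from a fresh 1000 µg/mL DMSO stock. Plates are held at 30 °C for 24 h and inhibition zone diameter is read in mm.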

Bacillus thuringiensis [6] = assay: Antimicrobial activity against Bacillus thuringiensis for 24 hrs by microdillution method; assay type: functional; outline: as §2
Pseudomonas aeruginosa = assay: Antimicrobial activity against Pseudomonas aeruginosa ATCC 35032 assessed as zone of inhibition at 30 uL for 24 hrs at 37 degC by disk diffusion test; assay type: functional, organism-based; outline: as §3
Bacillus thuringiensis [7] = assay: Antimicrobial activity against Bacillus thuringiensis assessed as zone of inhibition at 30 uL for 24 hrs at 30 degC by disk diffusion test; assay type: functional; outline: as §5
Bacillus subtilis [8] = assay: Antimicrobial activity against Bacillus subtilis ATCC 6633 for 24 hrs by microdillution method; assay type: functional; outline: as §2
HeLa [9] = assay: Induction of apoptosis in human HeLa cells at 20 uM after 48 hrs by Hoechst 33258/propidium iodide staining based phase contrast microscopic analysis; assay type: functional; outline: as §1
HL-60 [10] = assay: Induction of necrosis in human HL60 cells at 20 uM after 48 hrs by Hoechst 33258/propidium iodide staining based phase contrast microscopic analysis; assay type: functional; outline: as §1
[11] = Antiproliferative activity against human Saos2 cells after 24 and 72 hrs by MTT assay; assay type: functional, cell-based; details: SAOS-2; outline: as §4
Caco-2 [12] = assay: Antiproliferative activity against human Caco2 cells after 24 and 72 hrs by MTT assay; assay type: functional, cell-based; outline: as §4
Saccharomyces cerevisiae = assay: Antimicrobial activity against Saccharomyces cerevisiae ATCC 9763 assessed as zone of inhibition at 30 uL for 24 hrs at 30 degC by disk diffusion test; assay type: functional, organism-based; outline: as §5
Salmonella typhimurium = assay: Antimicrobial activity against Salmonella typhimurium ATCC 14028 assessed as zone of inhibition at 30 uL for 24 hrs at 37 degC by disk diffusion test; assay type: functional, organism-based; details: Salmonella enterica subsp. enterica serovar Typhimurium; outline: as §3
Proteus vulgaris = assay: Antimicrobial activity against Proteus vulgaris ATCC 33420 assessed as zone of inhibition at 30 uL for 24 hrs at 37 degC by disk diffusion test; assay type: functional, organism-based; outline: as §3
Micrococcus luteus = assay: Antimicrobial activity against Micrococcus luteus ATCC 9341 assessed as zone of inhibition at 30 uL for 24 hrs at 30 degC by disk diffusion test; assay type: functional, organism-based; outline: as §5
HL-60 [13] = assay: Induction of apoptosis in human HL60 cells at 20 uM after 48 hrs by Hoechst 33258/propidium iodide staining based phase contrast microscopic analysis; assay type: functional; outline: as §1
HeLa [14] = assay: Induction of necrosis in human HeLa cells at 20 uM after 48 hrs by Hoechst 33258/propidium iodide staining based phase contrast microscopic analysis; assay type: functional; outline: as §1
Candida tropicalis = assay: Antimicrobial activity against Candida tropicalis assessed as zone of inhibition at 30 uL for 24 hrs at 30 degC by disk diffusion test; assay type: functional, organism-based; outline: as §5
Enterococcus faecalis = assay: Antimicrobial activity against Enterococcus faecalis ATCC 29212 assessed as zone of inhibition at 30 uL for 24 hrs at 37 degC by disk diffusion test; assay type: functional, organism-based; outline: as §3
MCF7 [15] = assay: Antiproliferative activity against human MCF7 cells after 24 and 72 hrs by MTT assay; assay type: functional, cell-based; outline: as §4
Staphylococcus aureus = assay: Antimicrobial activity against Staphylococcus aureus ATCC 25923 assessed as zone of inhibition at 30 uL for 24 hrs at 37 degC by disk diffusion test; assay type: functional, organism-based; outline: as §3
HT-29 [16] = assay: Induction of necrosis in human HT-29 cells at 20 uM after 48 hrs by Hoechst 33258/propidium iodide staining based phase contrast microscopic analysis; assay type: functional; outline: as §1
Escherichia coli = assay: Antimicrobial activity against Escherichia coli ATCC 25922 assessed as zone of inhibition at 30 uL for 24 hrs at 37 degC by disk diffusion test; assay type: functional, organism-based; outline: as §3
Klebsiella pneumoniae = assay: Antimicrobial activity against Klebsiella pneumoniae ATCC 13882 assessed as zone of inhibition at 30 uL for 24 hrs at 37 degC by disk diffusion test; assay type: functional, organism-based; outline: as §3
Cyberlindnera jadinii = assay: Antimicrobial activity against Candida utilis ATCC 9950 assessed as zone of inhibition at 30 uL for 24 hrs at 30 degC by disk diffusion test; assay type: functional, organism-based; outline: as §5
HT-29 [17] = assay: Induction of apoptosis in human HT-29 cells at 20 uM after 48 hrs by Hoechst 33258/propidium iodide staining based phase contrast microscopic analysis; assay type: functional; outline: as §1
Bacillus subtilis [18] = assay: Antimicrobial activity against Bacillus subtilis ATCC 6633 assessed as zone of inhibition at 30 uL for 24 hrs at 30 degC by disk diffusion test; assay type: functional; outline: as §5
Nakaseomyces glabratus = assay: Antimicrobial activity against Candida glabrata assessed as zone of inhibition at 30 uL for 24 hrs at 30 degC by disk diffusion test; assay type: functional, organism-based; outline: as §5
Bacillus cereus [19] = assay: Antimicrobial activity against Bacillus cereus ATCC 11778 assessed as zone of inhibition at 30 uL for 24 hrs at 30 degC by disk diffusion test; assay type: functional; outline: as §5
SAOS-2 [20] = assay: Induction of apoptosis in human Saos2 cells at 20 uM after 48 hrs by Hoechst 33258/propidium iodide staining based phase contrast microscopic analysis; assay type: functional; outline: as §1
SAOS-2 [21] = assay: Induction of necrosis in human Saos2 cells at 20 uM after 48 hrs by Hoechst 33258/propidium iodide staining based […] microscopic analysis; assay type: functional; outline: as §1
HeLa [22] = assay: Antiproliferative activity against human HeLa cells after 24 and 72 hrs by MTT assay; assay type: functional, cell-based; outline: as §4
MCF7 [23] = assay: Induction of apoptosis in human MCF7 cells at 20 uM after 48 hrs by Hoechst 33258/propidium iodide staining based phase contrast microscopic analysis; assay type: functional; outline: as §1
HL-60 [24] = assay: Antiproliferative activity against human HL60 cells after 24 and 72 hrs by MTT assay; assay type: functional, cell-based; outline: as §4
MCF7 [25] = assay: Induction of necrosis in human MCF7 cells at 20 uM after 48 hrs by Hoechst 33258/propidium iodide staining based phase contrast microscopic analysis; assay type: functional; outline: as §1

Row | Structure (SMILES) | Activity (Caco-2 [1]) [%] | MIC (Bacillus cereus [2]) | Activity (Caco-2 [3]) [%] | diameter of the inhibition zone (DIZ) [4] | IC50 (HT-29 [5]) [µM] | diameter of the inhibition zone (DIZ) (Candida albicans) | MIC (Bacillus thuringiensis [6]) | diameter of the inhibition zone (DIZ) (Pseudomonas aeruginosa) | diameter of the inhibition zone (DIZ) (Bacillus thuringiensis [7]) | MIC (Bacillus subtilis [8]) | Activity (HeLa [9]) [%] | Activity (HL-60 [10]) [%] | IC50 [11] [µM] | IC50 (Caco-2 [12]) [µM] | diameter of the inhibition zone (DIZ) (Saccharomyces cerevisiae) | diameter of the inhibition zone (DIZ) (Salmonella typhimurium) | diameter of the inhibition zone (DIZ) (Proteus vulgaris) | diameter of the inhibition zone (DIZ) (Micrococcus luteus) | Activity (HL-60 [13]) [%] | Activity (HeLa [14]) [%] | other results
1 | CC1(C)CC[C@]2(C(=O)OCc3ccccc3)CC[C@]3(C)C(=CC[C@@H]4[C@@]5(C)CC[C@H](O)[C@@](C)(C=O)[C@@H]5CC[C@]43C)[C@@H]2C1 | 1 | inactive | 15 | inactive | 8.51 | inactive | inactive | inactive | inactive | inactive | 4 | 48 | 12.7 | 11.1 | inactive | inactive | inactive | inactive | 6 | 45 | diameter of the inhibition zone (DIZ) (Candida tropicalis): inactive; diameter of the inhibition zone (DIZ) (Enterococcus faecalis): inactive; IC50 (MCF7 [15]): 5.15 µM; diameter of the inhibition zone (DIZ) (Staphylococcus aureus): inactive; Activity (HT-29 [16]): 22%; diameter of the inhibition zone (DIZ) (Escherichia coli): inactive; diameter of the inhibition zone (DIZ) (Klebsiella pneumoniae): inactive; diameter of the inhibition zone (DIZ) (Cyberlindnera jadinii): inactive; Activity (HT-29 [17]): 1%; diameter of the inhibition zone (DIZ) (Bacillus subtilis [18]): inactive; diameter of the inhibition zone (DIZ) (Nakaseomyces glabratus): inactive; diameter of the inhibition zone (DIZ) (Bacillus cereus [19]): inactive; Activity (SAOS-2 [20]): 9%; Activity (SAOS-2 [21]): 30%; IC50 (HeLa [22]): 74.2 µM; Activity (MCF7 [23]): 4%; IC50 (HL-60 [24]): 8.14 µM; Activity (MCF7 [25]): 57%
2 | CC(=O)O[C@H]1CC[C@]2(C)[C@H]3CC=C4[C@@H]5CC(C)(C)CC[C@]5(C(=O)OCc5ccccc5)CC[C@@]4(C)[C@]3(C)CC[C@H]2[C@]1(C)/C=N/O | 19 | inactive | 33 | inactive | 21.4 | inactive | inactive | inactive | inactive | inactive | 15 | 50 | 11.7 | 20.3 | inactive | inactive | inactive | inactive | 5 | 50 | diameter of the inhibition zone (DIZ) (Candida tropicalis): inactive; diameter of the inhibition zone (DIZ) (Enterococcus faecalis): inactive; IC50 (MCF7 [15]): 9.9 µM; diameter of the inhibition zone (DIZ) (Staphylococcus aureus): inactive; Activity (HT-29 [16]): 14%; diameter of the inhibition zone (DIZ) (Escherichia coli): inactive; diameter of the inhibition zone (DIZ) (Klebsiella pneumoniae): inactive; diameter of the inhibition zone (DIZ) (Cyberlindnera jadinii): inactive; Activity (HT-29 [17]): 24%; diameter of the inhibition zone (DIZ) (Bacillus subtilis [18]): inactive; diameter of the inhibition zone (DIZ) (Nakaseomyces glabratus): inactive; diameter of the inhibition zone (DIZ) (Bacillus cereus [19]): inactive; Activity (SAOS-2 [20]): 24%; Activity (SAOS-2 [21]): 44%; IC50 (HeLa [22]): 40.3 µM; Activity (MCF7 [23]): 10%; IC50 (HL-60 [24]): 8.68 µM; Activity (MCF7 [25]): 48%
